Like-named read-outs stand apart in the source and are kept apart here. Each block holds one compound with its values, some of them ahead of it.
Columns and labels:
HCC78 NSCLC cell line = experiment: Proliferation of HCC78 NSCLC cell line; format: cell-based, human
How it was run: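 HCC-78 cells were obtained from ATCC (STR-authenticated) and passaged under 6 months. Cells were exposed to test compound for 72 hours, and viability was read by CellTiter Glo luminescence.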

[1] = test system: NTRK1 autophosphorylation in CUTO-3 cells (MPRIP-NTRK1); experiment: Western blot of NTRK1 autophosphorylation in CUTO-3 cells; format: cell-based, human; conditions: 6 hours, dovitinib at 1000 nM
How it was run: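 CUTO-3 cells (MPRIP-NTRK1, patient-derived) were treated with inhibitor for 6 hours. They were lysed for 30 min in 0.1% Triton X-100 plus protease inhibitor. Lysates were run on 4–12% Bis-Tris gels and transferred to PVDF. Membranes were blocked in 5% milk, then probed with primary antibody at 1:1,000 and secondary at 1:5,000.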

CUTO-3 cells = experiment: Proliferation of CUTO-3 tumor cells; format: cell-based, human
[2] = test system: NTRK1 autophosphorylation in NIH-3T3 cells transformed with FLAG-tagged CD74-NTRK1; format: cell-based; conditions: 6 hours, western blot
Parental Ba/F3 cells = experiment: Proliferation of parental Ba/F3 cells grown in the presence of IL-3; format: cell-based, murine; conditions: read-out: IC50 Parental Ba/F3
How it was run: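 Parental Ba/F3 cells are immortalized murine bone-marrow pro-B cells. They were incubated with test compound for 72 hours, and viability was measured by CellTiter Glo. Final DMSO was under 0.5%.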

F589V CD74-NTRK1 = format: cell-based; conditions: 293 cells transiently transfected with wild-type and F589V CD74-NTRK1
[3] = test system: ROS1 autophosphorylation and ERK in CD74-ROS1 L2026M transformed Ba/F3 cells; experiment: Western blot of ROS1; format: cell-based, murine
[4] = test system: ROS1 autophosphorylation and ERK in CD74-ROS1 G2032R transformed Ba/F3 cells; experiment: Western blot of ROS1; format: cell-based, murine
[5] = test system: ROS1 autophosphorylation and ERK in CD74-ROS1 wild-type transformed Ba/F3 cells; experiment: Western blot of ROS1; format: cell-based, murine
[6] = test system: ROS1-rearranged metastatic lung adenocarcinoma; experiment: Treatment of one patient with ROS1-rearranged metastatic lung adenocarcinoma
medullary thyroid cancer = conditions: cited from earlier work
prostate cancer = conditions: cited from earlier work
RET-rearranged NSCLC = conditions: of 3 patients with RET-rearranged NSCLC; cited from earlier work
[7] = target: Ba/F3 cells transformed with CD74-ROS1 (wild-type) (Homo sapiens, UniProt P04233+P08922); experiment: Proliferation of Ba/F3 cells transformed with CD74-ROS1 wild-type; format: cell-based, murine; conditions: peak plasma level obtained through FDA-approved oral dosing
ROS1-rearranged NSCLC = conditions: phase II; cited from earlier work
[8] = observed in clinical trials; cited from earlier work
[9] = Homo sapiens, HCC78, read-out: IC50 inhibition of the HCC78 NSCLC cell line
[10] = read-out: IC50 inhibition of CUTO-3 cells, proliferation
[11] = Homo sapiens, CUTO-3, read-out: IC50 inhibition of CUTO-3 cells, proliferation

Chain of Ba/F3 cells transformed with CD74-ROS1 (wild-type) (P08922 1883-2347 limits assumed, one chain of several): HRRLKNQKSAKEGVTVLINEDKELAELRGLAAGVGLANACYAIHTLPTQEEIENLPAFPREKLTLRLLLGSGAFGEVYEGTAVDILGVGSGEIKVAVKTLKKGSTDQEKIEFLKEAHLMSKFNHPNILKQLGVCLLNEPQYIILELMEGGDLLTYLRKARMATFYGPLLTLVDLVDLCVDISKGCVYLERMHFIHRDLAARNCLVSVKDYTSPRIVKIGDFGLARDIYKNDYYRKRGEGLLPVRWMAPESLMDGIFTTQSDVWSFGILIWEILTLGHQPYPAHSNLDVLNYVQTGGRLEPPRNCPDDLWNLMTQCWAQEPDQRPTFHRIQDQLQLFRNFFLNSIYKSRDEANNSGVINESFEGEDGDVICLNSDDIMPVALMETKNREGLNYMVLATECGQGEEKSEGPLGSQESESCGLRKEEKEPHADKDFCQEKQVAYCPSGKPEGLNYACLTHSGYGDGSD

SMILES: CCc1cc2c(cc1N1CCC(N3CCOCC3)CC1)C(C)(C)c1[nH]c3cc(C#N)ccc3c1C2=O [Alectinib]
IC50 (HCC78 NSCLC cell line; [9]): 750 nM

SMILES: COc1cc2nccc(Oc3ccc(NC(=O)C4(C(=O)Nc5ccc(F)cc5)CC4)cc3)c2cc1OC [Cabozantinib, cabozantinib]
right lower lobe lesion size on CT ([6]; 4 weeks after initiation of cabozantinib, from 1.7 cm): 1.4 cm
fatigue ([6]; single patient, after approximately 3 weeks on treatment): grade II
palmar-plantar erythrodysesthesia ([6]; single patient, after approximately 3 weeks on treatment, 140 to 80 mg daily): grade III
patients with dose-reductions (medullary thyroid cancer; medullary thyroid cancer study): 79%
progression-free survival (medullary thyroid cancer; medullary thyroid cancer, vs. 4 months placebo): 11.2 months
patients with doses held (medullary thyroid cancer; medullary thyroid cancer): 65%
patients with discontinuation due to adverse events (medullary thyroid cancer; phase III thyroid cancer study): 16%
IC50 (HCC78 NSCLC cell line; [9]): 1360 nM
phosphorylation of ROS1 and ERK [3]: a decrease is seen in the phosphorylation of ROS1 and ERK
discontinuation rate (prostate cancer; 40 mg group): 18%
rate of dose reduction (prostate cancer; 40 mg group): 31%
discontinuation rate (prostate cancer; 100 mg group): 25%
rate of dose reduction (prostate cancer; 100 mg group): 84%
patients with a partial response (RET-rearranged NSCLC): 2 patients
patients with stable disease (RET-rearranged NSCLC): 1 patient
fold by which inhibitory concentrations are below the peak plasma level [7]: ~ 50 fold
phosphorylation of ROS1 and ERK [4]: a decrease is seen in the phosphorylation of ROS1 and ERK
phosphorylation of ROS1 and ERK [5]: a decrease is seen in the phosphorylation of ROS1 and ERK

SMILES: Cc1cc(Nc2ncc(Cl)c(Nc3ccccc3S(=O)(=O)C(C)C)n2)c(OC(C)C)cc1C1CCNCC1 [Ceritinib]
IC50 (HCC78 NSCLC cell line; [9]): 530 nM

SMILES: CN1CCN(c2ccc(C(=O)Nc3n[nH]c4ccc(Cc5cc(F)cc(F)c5)cc34)c(NC3CCOCC3)c2)CC1 [Entrectinib, entrectinib]
IC50 (HCC78 NSCLC cell line; [9]): 450 nM
phosphorylation of ROS1 and ERK [3]: only effective at blocking activity of wild-type ROS1 signaling
phosphorylation of ROS1 and ERK [4]: only effective at blocking activity of wild-type ROS1 signaling
phosphorylation of ROS1 and ERK [5]: only effective at blocking activity of wild-type ROS1 signaling

SMILES: COc1cc2c(Oc3ccc(NC(=O)C4(C(=O)Nc5ccc(F)cc5)CC4)cc3F)ccnc2cc1OCCCN1CCOCC1 [Foretinib, foretinib]
IC50 (HCC78 NSCLC cell line; [9]): 460 nM
phosphorylation of ROS1 and ERK [3]: a decrease is seen in the phosphorylation of ROS1 and ERK
phosphorylation of ROS1 and ERK [4]: a decrease is seen in the phosphorylation of ROS1 and ERK
phosphorylation of ROS1 and ERK [5]: a decrease is seen in the phosphorylation of ROS1 and ERK

SMILES: C[C@H]1Oc2cc(cnc2N)-c2c(nn(C)c2C#N)CN(C)C(=O)c2ccc(F)cc21 [PF-06463922]
IC50 (HCC78 NSCLC cell line; read-out: IC50 inhibition of the HCC78 NSCLC cell line, proliferation): > 10000 nM
phosphorylation of ROS1 and ERK [3]: inhibited wild-type and L2026M mutant ROS1 autophosphorylation and ERK activation
phosphorylation of ROS1 and ERK [4]: little effect on signaling
phosphorylation of ROS1 and ERK [5]: inhibited wild-type and L2026M mutant ROS1 autophosphorylation and ERK activation

SMILES: C[C@]12O[C@H](C[C@]1(O)CO)n1c3ccccc3c3c4c(c5c6ccccc6n2c5c31)CNC4=O [lestaurtinib, Lestaurtinib]
inhibition of NTRK1 autophosphorylation [1]: inhibited NTRK1 autophosphorylation
IC50 (CUTO-3 cells; [11]): 3.5 nM
IC50 (CUTO-3 cells; [10]): 3 nM
inhibition of NTRK1 autophosphorylation [2]: inhibit NTRK1 autophosphorylation
IC50 (Parental Ba/F3 cells; Mus musculus, BaF3, 72 h): 3400 nM
effect of F589V mutation on inhibition of NTRK1 autophosphorylation (F589V CD74-NTRK1): did not affect inhibition of NTRK1 autophosphorylation

More lines, main results first:

IC50 (CUTO-3 cells; [10]): 34 nM
SMILES: Cc1cc(N2CCOCC2)cc2[nH]c(-c3c(NC[C@@H](O)c4cccc(Cl)c4)cc[nH]c3=O)nc12 [BMS-536924]
inhibition of NTRK1 autophosphorylation [1]: inhibited NTRK1 autophosphorylation
inhibition of NTRK1 autophosphorylation [2]: inhibit NTRK1 autophosphorylation
IC50 (Parental Ba/F3 cells; parental Ba/F3 cells, 72 hours): 2750 nM
effect of F589V mutation on inhibition of NTRK1 autophosphorylation (F589V CD74-NTRK1): did not affect inhibition of NTRK1 autophosphorylation

IC50 (HCC78 NSCLC cell line; [9]): 2200 nM
SMILES: COc1cc(N2CCC(N3CCN(C)CC3)CC2)ccc1Nc1ncc(Cl)c(Nc2ccccc2P(C)(C)=O)n1 [Brigatinib, brigatinib]
phosphorylation of ROS1 and ERK [3]: inhibits the phosphorylation of ROS1 and ERK
phosphorylation of ROS1 and ERK [4]: less activity seen
phosphorylation of ROS1 and ERK [5]: inhibits the phosphorylation of ROS1 and ERK

IC50 (HCC78 NSCLC cell line; [9]): 1600 nM
IC50 (CUTO-3 cells; Homo sapiens, CUTO-3, read-out: IC50 inhibition of CUTO-3 cells): 462 nM
SMILES: C[C@@H](Oc1cc(-c2cnn(C3CCNCC3)c2)cnc1N)c1c(Cl)ccc(F)c1Cl [Crizotinib, crizotinib]
progression-free survival (ROS1-rearranged NSCLC): 19.2 month
response rate (ROS1-rearranged NSCLC): 72%
phosphorylation of ROS1 and ERK [5]: inhibits the phosphorylation of ROS1 and ERK

IC50 (CUTO-3 cells; [11]): 170 nM
SMILES: CN1CCN(c2ccc3nc(-c4c(N)c5c(F)cccc5[nH]c4=O)[nH]c3c2)CC1 [dovitinib, Dovitinib]
inhibition of NTRK1 autophosphorylation [1]: partial inhibition
peak plasma level with oral dosing [8]: 568 nM
inhibition of NTRK1 autophosphorylation [2]: weaker than would be suggested by its IC50 value
IC50 (Parental Ba/F3 cells; Mus musculus, BaF3, 72 h): 4200 nM
